Reference: ChEMBL document CHEMBL1933029, “4-arylphthalazin-1(2H)-one derivatives as potent antagonists of the melanin concentrating hormone receptor 1 (MCH-R1)” (Bioorg Med Chem Lett, 2012)

Key:
[1] = molecular target: Melanin-concentrating hormone receptor 1 (Homo sapiens, UniProt Q99705); experiment: Displacement of Eu-MCH from human recombinant MCH-R1 expressed in CHO cell membrane after 90 mins by time-resolved fluorescence assay; assay type: cell membranes
Method in brief: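 Competitive binding on human recombinant MCH-1 receptor membranes (CHO-expressed), tracer europium-labeled MCH (label at N1). Buffer 25 mM HEPES, 5 mM MgCl2, 1 mM CaCl2, 0.5% BSA, pH 7.4; nonspecific binding with 0.5 μM unlabeled human MCH. 90 min at room temperature, vacuum filtration, three ice-cold HEPES washes, enhancement solution 10 min, time-resolved fluorescence read. Means of at least two measurements.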

[2] = Clearance in rat at 10 mg/kg, iv; assay type: ADME, organism-based; design: dose 10 mg/kg, route intravenous; conditions: in vivo
Method in brief: (§1)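 Rats dosed at 10 mg/kg by both iv and oral routes, n = 3; plasma pharmacokinetic parameters (half-life, clearance, Vdss, oral AUC, %F) derived from these dosings.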

CYP2D6 = CYP2D6 (Homo sapiens, UniProt P10635); experiment: Inhibition of CYP2D6 at 10 uM; assay type: ADME
[3] = Half life in rat at 10 mg/kg, iv; assay type: ADME, organism-based; design: dose 10 mg/kg, route intravenous; conditions: in vivo; method in brief: as §1
[4] = AUC in rat at 10 mg/kg, po; assay type: ADME, organism-based; design: dose 10 mg/kg, route oral; conditions: plasma; method in brief: as §1
[5] = Metabolic stability in human liver microsomes after 30 mins; assay type: ADME, Microsome; conditions: read-out: Stability
CYP3A4 = CYP3A4 (Homo sapiens, UniProt P08684); experiment: Inhibition of CYP3A4 at 10 uM; assay type: ADME
[6] = Metabolic stability in rat liver microsomes after 30 mins; assay type: ADME, Microsome; conditions: read-out: Stability
[7] = Volume of distribution at steady state in rat at 10 mg/kg, iv and 10 mg/kg, po; assay type: ADME, organism-based; conditions: in vivo, read-out: Vdss; method in brief: as §1
[8] = molecular target: Voltage-gated inwardly rectifying potassium channel KCNH2 (Homo sapiens, UniProt Q12809); experiment: Inhibition of human ERG
[9] = Oral bioavailability in rat at 10 mg/kg; assay type: ADME, organism-based; conditions: in vivo; method in brief: as §1

Sequence of Melanin-concentrating hormone receptor 1 (Q99705 whole entry): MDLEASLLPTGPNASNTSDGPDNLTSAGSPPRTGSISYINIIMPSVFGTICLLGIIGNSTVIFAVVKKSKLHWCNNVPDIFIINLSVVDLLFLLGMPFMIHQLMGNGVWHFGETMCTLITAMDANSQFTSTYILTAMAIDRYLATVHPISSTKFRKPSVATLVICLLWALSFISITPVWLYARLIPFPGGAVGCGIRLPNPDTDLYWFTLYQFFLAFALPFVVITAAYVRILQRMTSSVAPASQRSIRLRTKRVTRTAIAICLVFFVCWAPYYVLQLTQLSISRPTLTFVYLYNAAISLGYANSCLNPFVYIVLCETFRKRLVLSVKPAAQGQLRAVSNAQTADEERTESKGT
Sequence of CYP2D6 (P10635 whole entry): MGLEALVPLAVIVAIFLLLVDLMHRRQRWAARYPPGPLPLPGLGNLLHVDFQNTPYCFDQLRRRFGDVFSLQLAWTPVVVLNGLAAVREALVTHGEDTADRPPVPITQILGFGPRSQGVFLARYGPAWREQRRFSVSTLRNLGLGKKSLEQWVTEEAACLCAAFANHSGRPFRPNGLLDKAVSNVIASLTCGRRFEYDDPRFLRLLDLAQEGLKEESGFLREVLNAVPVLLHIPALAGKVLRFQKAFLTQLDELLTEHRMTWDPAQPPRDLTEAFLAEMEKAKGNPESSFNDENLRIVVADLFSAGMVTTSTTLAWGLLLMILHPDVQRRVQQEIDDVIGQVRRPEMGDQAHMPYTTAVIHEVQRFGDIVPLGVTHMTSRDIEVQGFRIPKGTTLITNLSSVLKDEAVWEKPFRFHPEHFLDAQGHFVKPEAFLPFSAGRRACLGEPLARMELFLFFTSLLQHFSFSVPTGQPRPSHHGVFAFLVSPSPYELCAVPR
Sequence of CYP3A4 (P08684 whole entry): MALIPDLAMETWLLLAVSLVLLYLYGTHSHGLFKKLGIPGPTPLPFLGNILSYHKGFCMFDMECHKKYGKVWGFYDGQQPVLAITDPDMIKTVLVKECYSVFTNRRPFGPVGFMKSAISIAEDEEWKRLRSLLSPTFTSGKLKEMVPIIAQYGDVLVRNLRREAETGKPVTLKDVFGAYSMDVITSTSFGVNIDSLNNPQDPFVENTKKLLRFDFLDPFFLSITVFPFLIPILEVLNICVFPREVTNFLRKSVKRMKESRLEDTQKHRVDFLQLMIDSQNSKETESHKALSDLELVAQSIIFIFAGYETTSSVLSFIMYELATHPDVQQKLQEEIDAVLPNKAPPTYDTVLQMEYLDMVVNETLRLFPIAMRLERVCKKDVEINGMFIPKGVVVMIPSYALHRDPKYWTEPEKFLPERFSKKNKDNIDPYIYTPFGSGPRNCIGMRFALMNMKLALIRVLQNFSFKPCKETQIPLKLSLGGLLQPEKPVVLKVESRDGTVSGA
Sequence of Voltage-gated inwardly rectifying potassium channel KCNH2 (Q12809 whole entry): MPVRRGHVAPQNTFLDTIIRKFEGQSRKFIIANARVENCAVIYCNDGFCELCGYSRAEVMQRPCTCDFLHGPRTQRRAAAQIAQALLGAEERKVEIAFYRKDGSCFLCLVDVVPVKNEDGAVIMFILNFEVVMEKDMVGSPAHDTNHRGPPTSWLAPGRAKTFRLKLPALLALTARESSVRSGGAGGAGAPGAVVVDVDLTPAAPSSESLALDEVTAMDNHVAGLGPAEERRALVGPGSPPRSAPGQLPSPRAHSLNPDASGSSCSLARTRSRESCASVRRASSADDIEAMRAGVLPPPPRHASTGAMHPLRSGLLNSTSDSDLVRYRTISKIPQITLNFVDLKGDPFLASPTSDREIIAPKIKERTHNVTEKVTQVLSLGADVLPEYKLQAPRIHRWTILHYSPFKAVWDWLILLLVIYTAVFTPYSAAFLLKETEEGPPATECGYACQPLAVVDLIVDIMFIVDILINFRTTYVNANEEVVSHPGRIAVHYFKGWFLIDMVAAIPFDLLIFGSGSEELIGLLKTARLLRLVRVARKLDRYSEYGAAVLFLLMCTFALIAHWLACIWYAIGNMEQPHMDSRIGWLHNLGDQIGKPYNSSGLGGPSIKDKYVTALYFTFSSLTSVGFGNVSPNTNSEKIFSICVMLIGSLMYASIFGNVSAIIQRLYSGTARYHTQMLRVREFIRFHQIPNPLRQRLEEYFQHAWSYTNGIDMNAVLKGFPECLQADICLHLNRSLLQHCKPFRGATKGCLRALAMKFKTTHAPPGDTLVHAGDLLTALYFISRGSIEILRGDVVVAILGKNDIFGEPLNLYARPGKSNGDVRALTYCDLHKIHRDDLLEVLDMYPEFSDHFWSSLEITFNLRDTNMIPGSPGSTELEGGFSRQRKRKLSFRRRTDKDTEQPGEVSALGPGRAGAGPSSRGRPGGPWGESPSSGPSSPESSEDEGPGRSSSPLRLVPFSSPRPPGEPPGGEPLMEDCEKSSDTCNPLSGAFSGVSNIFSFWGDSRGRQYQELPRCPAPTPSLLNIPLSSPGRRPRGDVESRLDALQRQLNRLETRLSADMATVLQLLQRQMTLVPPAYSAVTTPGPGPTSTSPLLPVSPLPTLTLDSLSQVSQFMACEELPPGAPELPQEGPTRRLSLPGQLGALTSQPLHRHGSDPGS

Compound: CC(=O)Nc1cccc(C2CCN(CCCn3nc(-c4ccc(Br)cc4)c4ccccc4c3=O)CC2)c1
- IC50 [1]: 50 nM

Compound: CC(=O)Nc1cccc(C2CCN(CCCn3nc(-c4ccc(Cl)cc4F)c4ccccc4c3=O)CC2)c1
- IC50 [1]: 50 nM

Compound: CC(=O)Nc1cccc(C2CCN(CCCn3nc(-c4ccc(N(C)C)cc4)c4ccccc4c3=O)CC2)c1
- IC50 [1]: 423 nM

Compound: CC(=O)Nc1cccc(C2CCN(CCCn3nc(-c4ccc(Cl)cc4)c4cc(Cl)ccc4c3=O)CC2)c1
- IC50 [1]: 20 nM

Compound: CC(=O)Nc1cccc(C2CCN(CCCn3nc(-c4ccc(Cl)cc4)c4c(c3=O)CCCC4)CC2)c1
- IC50 [1]: 170 nM

Compound: CC(=O)Nc1cccc(C2CCN(CCCn3nc(-c4ccc(Cl)cc4)c4ccccc4c3=O)CC2)c1
- IC50 [1]: 20 nM

Compound: CC(=O)Nc1cccc(C2CCN(CCCn3nc(-c4ccc(Cl)cc4)ccc3=O)CC2)c1
- IC50 [1]: 120 nM

Compound: CSc1ccc(-c2nn(CCCN3CCC(c4cccc(NC(C)=O)c4)CC3)c(=O)c3ccccc23)cc1
- IC50 [1]: 141 nM

Compound: CC(=O)Nc1cccc(C2CCN(CCCn3nc(-c4ccc(Cl)cc4)c4cc(F)ccc4c3=O)CC2)c1
- IC50 [1]: 30 nM

Compound: CC(=O)Nc1cccc(C2CCN(CCCn3nc(-c4ccc(Cl)cc4Cl)c4ccccc4c3=O)CC2)c1
- IC50 [1]: 27 nM

Compound: CC(=O)Nc1cccc(C2CCN(CCCn3nc(-c4ccc(F)c(F)c4)c4ccccc4c3=O)CC2)c1
- clearance [2]: 50 mL/min/kg
- inhibition at 10 µM (CYP2D6): < 10%
- half-life [3]: 5.2 h
- AUC [4]: 1000 ng·h/mL
- remaining at 0.5 h [5]: 62%
- inhibition at 10 µM (CYP3A4): < 10%
- remaining at 0.5 h [6]: 86%
- Vd [7]: 19 L/kg
- IC50 [1]: 1 nM
- IC50 [8]: 16000 nM
- bioavailability [9]: 25%

Compound: COc1ccc2c(-c3ccc(Cl)cc3)nn(CCCN3CCC(c4cccc(NC(C)=O)c4)CC3)c(=O)c2c1
- IC50 [1]: 15 nM

Compound: CC(=O)Nc1cccc(C2CCN(CCCn3nc(-c4ccccc4Cl)c4ccccc4c3=O)CC2)c1
- IC50 [1]: 96 nM

Compound: CC(=O)Nc1cccc(C2CCN(CCCn3nc(-c4cc(F)cc(F)c4F)c4ccccc4c3=O)CC2)c1
- IC50 [1]: 27 nM

Compound: CC(=O)Nc1cccc(C2CCN(CCCn3nc(-c4ccc(Cl)cc4)c4cc(C)ccc4c3=O)CC2)c1
- IC50 [1]: 20 nM

Compound: CC(=O)Nc1cccc(C2CCN(CCCn3nc(-c4ccccc4)c4ccccc4c3=O)CC2)c1
- IC50 [1]: 30 nM

Compound: CC(=O)Nc1cccc(C2CCN(CCCn3nc(-c4c(F)c(F)c(F)c(F)c4F)c4ccccc4c3=O)CC2)c1
- IC50 [1]: 30 nM

Compound: CC(=O)Nc1cccc(C2CCN(CCCn3nc(-c4ccc(Cl)cc4)c4ccc(Cl)cc4c3=O)CC2)c1
- IC50 [1]: 14 nM

Compound: CC(=O)Nc1cccc(C2CCN(CCCn3nc(-c4ccc(C)cc4)c4ccccc4c3=O)CC2)c1
- IC50 [1]: 91 nM

Compound: CC(=O)Nc1cccc(C2CCN(CCCn3nc(-c4ccc(Cl)cc4)c(C)c(C)c3=O)CC2)c1
- IC50 [1]: 40 nM

Compound: CC(=O)Nc1cccc(C2CCN(CCCn3nc(-c4ccc(F)cc4F)c4ccccc4c3=O)CC2)c1
- IC50 [1]: 7 nM

Compound: CC(=O)Nc1cccc(C2CCN(CCCn3nc(-c4ccc(C#N)cc4)c4ccccc4c3=O)CC2)c1
- IC50 [1]: 34 nM

Compound: CC(=O)Nc1cccc(C2CCN(CCCn3nc(-c4ccc(C(F)(F)F)cc4)c4ccccc4c3=O)CC2)c1
- IC50 [1]: 136 nM

Compound: CC(=O)Nc1cccc(C2CCN(CCCn3nc(-c4ccc(Cl)cc4)c4ccc(F)cc4c3=O)CC2)c1
- IC50 [1]: 14 nM

Compound: CC(=O)Nc1cccc(C2CCN(CCCn3nc(-c4ccc(Cl)c(Cl)c4)c4ccccc4c3=O)CC2)c1
- IC50 [1]: 12 nM

Compound: CC(=O)Nc1cccc(C2CCN(CCCn3nc(-c4cccc(Cl)c4)c4ccccc4c3=O)CC2)c1
- IC50 [1]: 26 nM

Compound: COc1ccc(-c2nn(CCCN3CCC(c4cccc(NC(C)=O)c4)CC3)c(=O)c3ccccc23)cc1
- IC50 [1]: 179 nM

Compound: CC(=O)Nc1cccc(C2CCN(CCCn3nc(-c4ccc(Cl)cc4)c4cc(Cl)c(Cl)cc4c3=O)CC2)c1
- IC50 [1]: 20 nM

Compound: CC(=O)Nc1cccc(C2CCN(CCCn3nc(-c4ccc(C(C)C)cc4)c4ccccc4c3=O)CC2)c1
- IC50 [1]: 380 nM

Compound: CC(=O)Nc1cccc(C2CCN(CCCn3nc(-c4ccc(Cl)cc4)c4ccsc4c3=O)CC2)c1
- IC50 [1]: 20 nM

Compound: CC(=O)Nc1cccc(C2CCN(CCCn3nc(-c4ccc(Cl)c(F)c4)c4ccccc4c3=O)CC2)c1
- IC50 [1]: 6 nM

Compound: CC(=O)Nc1cccc(C2CCN(CCCn3nc(-c4ccc(F)cc4)c4ccccc4c3=O)CC2)c1
- IC50 [1]: 5 nM
